Measured values: paper PMC3778918 (Clinical cancer research : an official journal of the …, 2013)
Entries after “also recorded” stand apart in the source; their conditions may differ.

Key:
[1] = Paclitaxel pharmacokinetics in plasma and tumor; format: in vivo, transgenic FVB/n mice bearing the MMTV-Neu transgene
T11/TP53−/− tumors = assay: Short-term tumor volume response, T11/TP53-/- OST; format: in vivo, mice (BALB/c); conditions: T11/TP53−/− model, 14-day treatment
C3(1)-T-antigen tumors = assay: Short-term tumor volume response, C3; format: in vivo, mice (FVB/n); conditions: C3(1)-T-antigen model; for Tumor response (change in tumor volume), in words: 21-day treatment
In short: (§1)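 FVB/n transgenic mice bred in-house, enrolled at spontaneous mammary tumor onset (~0.5 cm), randomized to treatment or untreated control groups. Injectable agents given i.p. once weekly, three doses over 21 days; oral agents milled into chow, given continuously; combinations at single-agent doses. Caliper and/or ultrasound measurements; volume = (width)² × length/2; response = percent volume change at day 21.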

MMTV-Neu tumors [2] = assay: Short-term tumor volume response, MMTV-Neu GEMM; format: in vivo, mice (FVB/n); conditions: MMTV-Neu model; for Tumor response (change in tumor volume), in words: 21-day treatment
In short: as §1

MMTV-Neu tumors [3] = assay: Overall survival of tumor-bearing mice, MMTV-Neu; format: in vivo, mice (FVB/n); conditions: MMTV-Neu model, single agent

For `CC(=O)O[C@H]1C(=O)[C@@]2(C)[C@H]([C@H](OC(=O)c3ccccc3)[C@]3(O)C[C@H](OC(=O)[C@H](O)[C@@H](NC(=O)c4ccccc4)c4ccccc4)C(C)=C1C3(C)C)[C@]1(OC(C)=O)CO[C@@H]1C[C@@H]2O` [paclitaxel], the AUC(0-inf) ([1]; FVB/n (MMTV-Neu transgenic), mouse, plasma, ip, 10 mg/kg) was 6300 ng·h/mL, the “AUC0-∞ in tumor” value ([1]; single IP dose 10 mg/kg, MMTV-Neu mice, tumor) was 42.4 µg·h/g and the “Tumor response (change in tumor volume), in words” value (T11/TP53−/− tumors) was “no response”. For the same molecule, the “Tumor response (change in tumor volume), in words” value (C3(1)-T-antigen tumors) was “no response” and the “Tumor response (change in tumor volume), in words” value (MMTV-Neu tumors [2]) was “no response”.
For `C#Cc1cccc(Nc2ncnc3cc(OCCOC)c(OCCOC)cc23)c1` [erlotinib], the “Subset of treated mice showing potent activity” value (C3(1)-T-antigen tumors) was roughly 40%, the “Extension of lifespan, in words” value (MMTV-Neu tumors [3]) was “to some extent” and the “Tumor response (change in tumor volume), in words” value (MMTV-Neu tumors [2]) was “highly effective”.
For `N.N.O=C([O-])C1(C(=O)[O-])CCC1.[Pt+2]` [carboplatin, Carboplatin], the “Tumor response (change in tumor volume), in words” value (T11/TP53−/− tumors) was “modest but significant responses”, the “Tumor response (change in tumor volume), in words” value (C3(1)-T-antigen tumors) was “modest but significant responses” and the “Tumor response (change in tumor volume), in words” value (MMTV-Neu tumors [2]) was “modest but significant responses”.
In the case of `CS(=O)(=O)CCNCc1ccc(-c2ccc3ncnc(Nc4ccc(OCc5cccc(F)c5)c(Cl)c4)c3c2)o1` [lapatinib], the “Tumor response (change in tumor volume), in words” value (T11/TP53−/− tumors) is reported as “neither erlotinib nor lapatinib were effective”, the “Tumor response (change in tumor volume), in words” value (C3(1)-T-antigen tumors) is reported as “ineffective” and the “Extension of lifespan, in words” value (MMTV-Neu tumors [3]) is reported as “greatly extended lifespan”. The Median survival (MMTV-Neu tumors [3]; untreated median 29 days) was 154 days, the “Tumor response (change in tumor volume), in words” value (MMTV-Neu tumors [2]) was “exceptional efficacy; also recorded: highly effective; also recorded: complete tumor regression” and the Tumor regression (MMTV-Neu tumors [2]; all tumors) was roughly 100%.
